The source of these data is article PMC5546011 (Journal of medicinal chemistry, 2017).

The structures appear in SMILES notation. “Also recorded” adds a separate entry of the source. Read-outs that look alike come from different tables or passages of the source.

Data set [1] relates to mice. The data set can be described thus: Warm-water tail-withdrawal assay. In kind it is in vivo. The conditions noted are these: 50°C warm-water tail withdrawal, 2 mg/kg i.p.
The subject of data set [2] is mice. The data set can be described thus: Intradermal formalin assay. Format: in vivo.
The target of data set [3] is T1, human κ-opioid receptor (Homo sapiens, UniProt P41145). The conditions noted are these: result in words; cited from earlier work.
A short description of data set [4]: Rat liver microsomal stability. The conditions noted are these: rat liver microsomes 0.25 mg/mL, 10 μM compound, no NADPH, 37°C; result in words. For orientation: Liver microsomes are vesicles of endoplasmic reticulum, rich in cytochrome P450 enzymes.
The next data set concerns the target human δ-opioid receptor (Homo sapiens, UniProt P41143). The data set can be described thus: Inhibition of forskolin-induced cAMP accumulation, DOR. Format: cell-based. A digest of the protocol: (§1)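 CHO-K1 HitHunter cells stably expressing human δ- or μ-opioid receptor, kept in F-12 with 10% FBS, 1% penicillin/streptomycin/L-glutamine and 800 μg/mL Geneticin at 37 °C, 5% CO2. cAMP accumulation was normalised to vehicle and forskolin-only controls.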
Background: cAMP levels reflect the balance of adenylyl cyclase and phosphodiesterase activity.

Another data set deals with human μ-opioid receptor (Homo sapiens, UniProt P35372). The data set can be described thus: Inhibition of forskolin-induced cAMP accumulation, MOR. Format: cell-based. A digest of the protocol: as §1
Data set [5] addresses T1, human κ-opioid receptor. The data set can be described thus: Inhibition of forskolin-induced cAMP accumulation, KOR. The conditions noted are these: result in words. In kind it is cell-based.
Where [6] appears, read: 2% intradermal formalin, mice, i.p., vs vehicle/formalin controls.
The mark [7] stands for this setting: 2% intradermal formalin, mice, i.p., result in words.
The mark [8] stands for this setting: 2% intradermal formalin, mice, vs vehicle/formalin controls, result in words.

T1 sequence (P41145 whole entry): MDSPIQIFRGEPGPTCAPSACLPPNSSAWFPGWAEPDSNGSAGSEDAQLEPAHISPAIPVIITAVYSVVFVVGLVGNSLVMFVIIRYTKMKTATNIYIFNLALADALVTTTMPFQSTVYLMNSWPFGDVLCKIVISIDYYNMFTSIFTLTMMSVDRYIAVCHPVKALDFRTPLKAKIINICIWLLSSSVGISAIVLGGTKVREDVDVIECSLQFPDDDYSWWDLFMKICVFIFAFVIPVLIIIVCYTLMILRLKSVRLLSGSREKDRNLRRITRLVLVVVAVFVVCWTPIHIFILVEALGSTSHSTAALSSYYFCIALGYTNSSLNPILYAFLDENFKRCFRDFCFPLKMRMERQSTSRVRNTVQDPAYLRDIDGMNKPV
Chain of human δ-opioid receptor (P41143 whole entry): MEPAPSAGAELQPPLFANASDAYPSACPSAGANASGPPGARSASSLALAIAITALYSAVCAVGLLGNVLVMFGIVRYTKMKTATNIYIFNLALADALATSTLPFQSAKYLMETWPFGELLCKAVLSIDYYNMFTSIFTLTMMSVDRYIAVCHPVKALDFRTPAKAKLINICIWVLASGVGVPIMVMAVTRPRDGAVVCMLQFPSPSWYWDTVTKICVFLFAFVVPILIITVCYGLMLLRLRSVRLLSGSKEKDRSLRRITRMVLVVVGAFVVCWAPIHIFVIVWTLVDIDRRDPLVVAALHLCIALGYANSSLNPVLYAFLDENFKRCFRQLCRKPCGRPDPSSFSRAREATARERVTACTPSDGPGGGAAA
Chain of human μ-opioid receptor (P35372 whole entry): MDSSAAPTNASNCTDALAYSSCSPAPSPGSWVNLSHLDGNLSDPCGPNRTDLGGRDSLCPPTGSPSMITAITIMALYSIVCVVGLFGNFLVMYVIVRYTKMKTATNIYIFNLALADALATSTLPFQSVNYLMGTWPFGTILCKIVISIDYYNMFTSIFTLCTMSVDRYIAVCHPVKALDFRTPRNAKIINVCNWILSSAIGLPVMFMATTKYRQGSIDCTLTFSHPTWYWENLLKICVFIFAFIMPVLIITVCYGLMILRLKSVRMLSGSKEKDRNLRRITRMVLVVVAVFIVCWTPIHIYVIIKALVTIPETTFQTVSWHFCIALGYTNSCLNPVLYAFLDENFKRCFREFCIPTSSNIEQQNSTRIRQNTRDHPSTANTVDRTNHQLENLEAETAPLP

As for `COC(=O)[C@@H]1C[C@H](OC(C)=O)C(=O)[C@H]2[C@@]1(C)CC[C@H]1C(=O)O[C@H](c3ccoc3)C[C@]21C` [compound 9, salvinorin A, reference compound], the “time of significant analgesic effect compared to vehicle (%MPE time course)” value in the data set with mice [1] lay within 5 to 30 min. Further, the “time of significant reduction of phase two pain” value in the data set with mice [2] (setting [6]) lay within 20 to 50 min. Also, in the data set with mice [2] (setting [7]), the “AUC of phase one (0-15 min) pain” value is recorded as “significant reduction” and the “AUC of phase two (15-60 min) pain” value is “significant reduction”. Also, in the data set with mice [2] (setting [8]), the “footpad edema at 60 min” value is “significant reduction in edema”.

Take `COC(=O)[C@@H]1C=C(OC(=O)c2ccccc2)C(=O)[C@H]2[C@@]1(C)CC[C@H]1C(=O)O[C@H](c3ccoc3)C[C@]21C` [Kurkinorin]: the KOR activity result on human κ-opioid receptor [3] was “no KOR activity”.

As a reminder, the EC50 is the concentration at which the effect is half-maximal. A high value points to weaker potency. `COC(=O)[C@@H]1C[C@]2(CCC(=O)O2)C(=O)[C@H]2[C@@]1(C)CC[C@H]1C(=O)O[C@H](c3ccoc3)C[C@]21C` [compound 14, Methyl (2S,4aR,6aR,7R,9R,10aS,10bR)-2-(furan-3-yl)-6a,10b-dimethyl-4,5′,10-trioxododecahydro-2H,3′H,4H-spiro[benzo[f]isochromene-9,2′-furan]-7-carboxylate]: the “time of significant analgesic effect compared to vehicle (%MPE time course)” value in the data set on mice [1] was in the range of 10 to 30 min. Besides, in the data set with mice [2] (setting [6]), the “time of significant attenuation of phase one pain” value worked out at 10 min and the “time of significant reduction of phase two pain” value is 20 to 45 min. Also, in the data set with mice [2] (setting [7]), the “AUC of phase one (0-15 min) pain” value is reported as “not significantly different from vehicle” and the “AUC of phase two (15-60 min) pain” value is on record as “reduced phase two pain”. In the data set with mice [2] (setting [8]), the “footpad edema at 60 min” value is “significant reduction in edema”. For the same compound, the “effect on formalin pain behavior after pre-treatment with nor-BNI” value in the data set on mice [2] (KOR antagonist nor-BNI 10 mg/kg s.c. 24 hours prior, result in words) is given as “prevented”. For the same compound, in data set [4], the “percent remaining at 150 minutes, absence of NADPH” value is on record as “less metabolized than 9”. On human δ-opioid receptor, this compound yielded a concentration giving a half-maximal response (EC50) of over 10 µM. This compound also showed an EC50 on human μ-opioid receptor of over 10 µM.

`COc1ccc2c(c1)[C@]13CCCC[C@@H]1[C@H](C2)N(C)CC3` [dextromethorphan, dextromethorphan hydrobomide, reference compound]: the “percent remaining at 150 minutes, absence of NADPH” value in data set [4] was “not metabolized”.

Take `COC(=O)[C@@H]1CCC(=O)[C@H]2[C@@]1(C)CC[C@H]1C(=O)O[C@H](c3ccoc3)C[C@]21C` [compound 11, Methyl (2S,4aR,6aR,7R,10aS,10bR)-2-(furan-3-yl)-6a,10b-dimethyl-4,10-dioxododecahydro-2H-benzo[f]isochromene-7-carboxylate]: the KOR activity result at human κ-opioid receptor [5] is “complete loss of KOR activity; also recorded: completely inactive”.
